STAT3 blocker = IL-6 driven STAT3 reporter inhibitors, primary screen, U3A cells, luciferase, luminescence, MLSCN library | AID 862, 2007 | inhibition, % at 5.5 µM | IL-6 STAT3-luciferase reporter; host cell line lacks STAT1 | hit rate 0.89% among 190,000;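 active means inhibition above the mean inhibition across all screened compounds plus 3 SD, cut at about 44% in these data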;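 further: 0% = DMSO only wells and 100% = 100 µM nifuroxazide control wells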
STAT1 activator = STAT1 signaling activators, primary screen, cell-based, HTS, luciferase reporter; NIH 3T3 STAT1-luciferase reporter, IFN-gamma, luminescence; 100% = IFN-gamma alone, no compound; activation (% of control), % at 5.5 µM; hit rate 2.6% among 200,000;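 active means activation above the screen-wide mean activation plus 3 SD, cut at about 130% in these data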;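 further: raw ratio to IFN-gamma control signal so 100% means no change and 0% no light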
STAT3 act = IL-6 driven STAT3 reporter potentiators, primary screen, U3A cells, luciferase, luminescence, MLSCN library; hit rate 0.91% among 190,000; AID 871, 2007; activation (% of control), % at 5.6 µM; IL-6 STAT3-luciferase reporter; 100% = signal with IL-6 EC80 alone;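 active means activation above the screen-wide mean of compound activation plus 3 SD, cut at about 130% in these data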;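 further: 0% = background luminescence of wells with medium and substrate only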
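Assay system – human STAT1-deficient U3A cells with stable STAT3-luciferase reporter · Also added – IL-6 (33 ng/mL) · Schedule – compound 1 h, then IL-6 6 h at 37 °C · Technique – reporter luminescence signal · Evaluation – % activation versus median of IL-6-stimulated wells · Benchmarks – IL-6-only wells as 100% reference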
STAT1 blocker = STAT1 signaling inhibitors, primary screen, cell-based, HTS, luciferase reporter. NIH 3T3 STAT1-luciferase reporter, IFN-gamma, luminescence. AID 920, 2007. inhibition, % at 5.5 µM. hit rate 0.35% among 200,000;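 active means inhibition above a set limit, the mean inhibition across all tested compounds plus 3 SD, cut at about 34% in these data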;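 further: 0% = IFN-gamma with DMSO and 100% = IFN-gamma with 300 µM nifuroxazide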
APP 5'UTR act = activators of APP 5'UTR luciferase reporter, primary screen, SH-SY5Y cells | SH-SY5Y APP 5'UTR luciferase reporter, luminescence; zero percent = DMSO vehicle wells | activation, % at 2 µM | hit rate 1% among 190,000;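 active means activation above a set limit, based on mean plus 3 SD of controls, cut at about 140% in these data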
NF-kB expr up = activators of NF-kB expression in neurons, primary screen, cell-based, HTS; human neuronal cells, NF-kB reporter expression; stronger effect = higher value; fold change at 12.5 µM; AID 1239, 2008; hit rate 1.6% among 190,000; in the data active means fold change above about 3.3
An asterisk follows results filed as active; nt = no result shown. Sampled rows, rich in hits. Any-hit rate of the full collection: about 4.9%.

SMILES | STAT3 blocker | STAT1 activator | STAT3 act | STAT1 blocker | APP 5'UTR act | NF-kB expr up
Cc1ccc(NC(=O)Nc2cccs2)cc1 | -9.6 | 115.3 | 111.8 | -18.6 | 94.6 | 2.21
S=C(NCCc1ccccc1)Nc1ccccn1 | -7.2 | 132.8* | 109.8 | -37.1 | 26.5 | 1.63
O=C(O)C1CCCCC1C(=O)Nc1cccc2ccccc12 (configuration not stated) | 15.5 | 142.7* | 89.4 | -46.3 | 4.8 | 1.19
O=C(NCC1OCCCN1S(=O)(=O)c1cc(F)ccc1F)C(=O)NC1CCCCCC1 (configuration not stated) | -2.4 | 138.1* | 103.5 | -41.0 | 5.1 | 1.05
O=C(Nn1c(C2CCCCC2)nc2ccccc2c1=O)c1ccc([N+](=O)[O-])cc1 | 12.4 | 95.3 | 89.7 | 5.3 | 14.5 | 1.24
CSc1ccc(/C=N/Nc2cccc(C(=O)O)c2)cc1 | 32.6 | 40.7 | 78.5 | 63.5* | -8.5 | 18.3*
Fc1ccccc1CSc1ccc(-c2ccco2)nn1 | 16.3 | 124.8 | 89.3 | -28.1 | 63.9 | 4.94*
CCCNC(=O)C(=O)Nc1ccc(N(C)C)cc1 | -12.1 | 136.9* | 112.1 | -39.4 | 32.2 | 1.89
Cc1cc(N/N=C/c2cccc(Br)c2)nc2ccccc12 | -5.7 | 107.0 | 102.8 | -7.9 | 50.4 | 4.21*
Cc1ccnc(N/C=C(\C#N)c2nc(-c3cccc(Br)c3)cs2)c1 | 24.4 | 98.1 | 85.3 | 0.9 | -10.6 | 1.27
Cc1csc(NC(=O)c2nn(C)c(C)c2[N+](=O)[O-])n1 | 4.7 | 104.8 | 94.4 | -2.6 | 9.5 | 0.98
COCC(C)n1c(C)cc(C(=O)COC(=O)c2n[nH]c3ccccc23)c1C (configuration not stated) | 19.8 | 115.8 | 86.8 | -17.1 | 143.0* | 0.7
O=[N+]([O-])c1ccc(/C=C/c2ccc3ccccc3n2)cc1 | 78.5* | 51.0 | 36.2 | 52.2* | 165.4* | 5.2*
COc1cc(C#N)c(N=C(SCC#N)N2CCOCC2)cc1OC | 16.9 | 92.9 | 89.7 | 4.9 | -1.1 | 1.18
N#CC(C#N)=C1C=CC=CN1/C(=C\c1ccccc1Cl)C(=O)c1ccccc1 | 13.2 | 68.0 | 95.4 | 35.1* | -92.3 | 0.68
Cc1cccc(NC(=O)c2ccc(S(=O)(=O)N(C)C)cc2)n1 | -3.3 | 108.4 | 104.4 | -9.1 | 10.8 | 1.33
CNc1nc(-c2ccc3c(c2)CCN3C(=O)c2ccccc2C)cs1 | -1.6 | 145.4* | 103.4 | -47.6 | 193.2* | 3.79*
Cn1nc(-c2ccc(C(=O)Nc3cccc(Cl)c3)cc2)c2ccccc2c1=O | 21.3 | 94.3 | 80.3 | 6.1 | 2.6 | 1.4
C=CCN(Cc1nc(-c2ccc(OC)c(OC)c2)oc1C)C1CCS(=O)(=O)C1 (configuration not stated) | 17.8 | 97.3 | 86.5 | 1.8 | -5.6 | 1.08
O=C(NNC(=S)Nc1ccc(Cl)cc1Cl)C1CC1 | -2.4 | 111.5 | 105.5 | -13.0 | 8.8 | 1.69
Cc1ccccc1-c1nc(-c2cccnc2)no1 | -11.0 | 139.2* | 112.1 | -42.9 | 76.1 | 3.67*
N#Cc1ccc(OCC(=O)OCC(=O)NCCC2=CCCCC2)cc1 | -5.4 | 113.9 | 104.2 | -15.3 | 4.2 | 1.05
CCc1ccc(NC(=O)Cn2c3[n+](c4c(F)c(F)ccc42)CCCCC3)cc1 | 0.4 | 112.3 | 104.0 | -11.2 | -9.0 | 1.42
C/C(=C\C(=O)Nc1nccs1)c1ccccc1 | 11.8 | 144.2* | 93.2 | -52.1 | 49.9 | 2.57
NS(=O)(=O)c1cccc(NC(=O)Cc2ccc(Cl)c(Cl)c2)c1 | -4.9 | 97.4 | 105.7 | 1.2 | 19.1 | 0.92
SMILES | STAT3 blocker | STAT1 activator | STAT3 act | STAT1 blocker | APP 5'UTR act | NF-kB expr up
COc1ccc(C2CC(c3cccs3)=NN2S(=O)(=O)c2ccc(C)cc2)cc1 (configuration not stated) | 9.8 | 91.0 | 99.4 | 6.5 | 8.6 | nt
CCc1ccc(NC(=O)Nc2cccs2)cc1 | 35.4 | 133.7* | 73.0 | -36.8 | 6.5 | 3.8*
CCc1cc2c(Sc3nc4ccccc4s3)ncnc2s1 | -79.8 | 142.4* | 177.7* | -46.3 | -21.2 | 0.69
CC(C)c1ccc(/C=N/NC(=O)CC(=O)NCc2ccccc2)cc1 | -0.3 | 103.9 | 111.9 | -5.1 | -2.1 | 1.06
Cc1cccc(-n2ncc3c(NCCCO)ncnc32)c1 | -15.7 | 140.6* | 121.0 | -44.8 | 135.4* | 3.29
CCCC(=O)NC(c1ccccc1OC)c1ccc2cccnc2c1O (configuration not stated) | 14.1 | 92.7 | 90.0 | 6.1 | -74.7 | 4.74*
Cc1cnc(NC(=O)CSc2nnc(COc3c(C)cccc3C)o2)s1 | 6.2 | 99.5 | 99.2 | 0.5 | -5.5 | 0.98
CCOc1ccc(C(=O)NC2=NCCS2)cc1 | 17.3 | 138.9* | 88.7 | -44.5 | 92.2 | 2.66
COc1ccc(NC(=S)Nc2ccc(S(=O)(=O)N3CCOCC3)cc2)c(OC)c1 | 1.7 | 94.1 | 101.2 | 6.5 | 11.7 | 1.17
Cc1cc([N+](=O)[O-])ccc1N=Nc1c(N)[nH]n(-c2ccccc2)c1=O | 3.1 | 103.7 | 98.5 | -5.5 | 18.8 | 1.21
Cc1ccccc1-c1nnc(SCC#N)o1 | 3.6 | 109.7 | 98.8 | -12.5 | 1.5 | 1.21
NNC(=O)c1sc(-c2ccc(Cl)cc2)cc1N | 5.4 | 134.5* | 99.6 | -34.4 | 6.7 | 1.13
O=C(CSc1nnc(-c2ccco2)o1)c1ccc(O)cc1O | 3.3 | 89.1 | 98.7 | 9.6 | 12.6 | 0.87
CCOC(=O)C1(CCOc2ccccc2)CCN(Cc2ccc(-n3cccn3)cc2)CC1 | 10.6 | 92.0 | 92.9 | 6.8 | 25.1 | 3.89*
CC(C)(C)c1ccc(-c2nc(C#N)c(NCc3ccncc3)o2)cc1 | -2.1 | 131.2* | 106.9 | -34.1 | nt | 2.33
O=C(NCCCN1CCc2ccccc2C1)C1CCN(S(=O)(=O)N2CCC3(CC2)OCCO3)CC1 | 0.3 | 103.8 | 107.4 | -3.8 | 0.8 | 1.14
c1ccc2c(COn3nnc4ccccc43)cccc2c1 | 2.6 | 128.2 | 99.1 | -30.6 | 109.6 | 3.37*
O=C(O)C1CCCCC1C(=O)Nc1ccccc1Nc1ccccc1 (configuration not stated) | 23.2 | 105.3 | 81.8 | -5.8 | -19.2 | 1.04
CCC(Cc1ccccc1)NC(=O)CSc1ccsc1[N+](=O)[O-] (configuration not stated) | 5.6 | 98.2 | 99.0 | 1.9 | 21.6 | 1.34
Cc1ccccc1Oc1ccc(Oc2ccccc2C)nn1 | -8.1 | 130.7* | 112.6 | -34.2 | 65.5 | 2.22
CCCCCC1=CCC/C1=N\NC(=O)c1ccc2c(c1)OCO2 | 0.4 | 101.0 | 103.0 | -1.5 | -13.5 | 1.04

Source: PubChem BioAssay
